Screening data from PubChem BioAssay.
Sampled rows, rich in hits. Any-hit rate of the full collection: about 1.9%.
NSD2 HMT inh: NSD2 histone methyltransferase inhibitors, primary screen, biochemical, AlphaScreen, single concentration, set 2 | Histone-lysine N-methyltransferase NSD2 (Homo sapiens), O96028 | NSD2 peptide methylation, 120 min | inhibition, % at 12.5 µM | 310,000 compounds, 0.54% hits; in the data active means inhibition above about 50%
TDP2 inh: human TDP2 enzyme inhibitors, primary screen, biochemical, epi absorbance, recombinant enzyme. T5PNP hydrolysis, p-nitrophenol absorbance 415 nm. Tyrosyl-DNA phosphodiesterase 2 (Homo sapiens), O95551. AID 720702, 2013. inhibition, % at 12.8 µM. 370,000 compounds, 0.34% hits;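 active means inhibition above the mean of all tested compounds plus 3 SD, set per campaign, cut at about 25% in these data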;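 further: 0% = DMSO with enzyme and 100% = buffer with substrate but no TDP2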
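Incubation: 2 h at 37 °C; Test system: recombinant human TDP2; Quantity: enzyme 120 nM; Read-out basis: percent inhibition; Medium: 50 mM Tris-HCl pH 7.5 with Mg2+, KCl, DTT, BSA; Repeats: single replicate; Compound: 12.8 µM single point, 1% DMSO; Signal: epi absorbance; Reagent: 5 mM T5PNP chromogenic substrate; Benchmarks: no-enzyme high, DMSO-plus-enzyme low.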
UHRF1 binding: UHRF1 methylated DNA binding inhibitors, primary screen, counter-screen for MBD2 inhibitor project, biochemical, TR-FRET, human UHRF1, single concentration. inhibition, % at 4.4 µM. 370,000 compounds, 0.75% hits. E3 ubiquitin-protein ligase UHRF1 (Homo sapiens), Q96T88. UHRF1 binding to methylated oligo; in the data active means inhibition above about 21%;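 further: UHRF1 SRA domain binding a hemimethylated CpG hairpin DNA probe; 0% = median of test compound wells and 100% = reference inhibitor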
LEDGF integ inh: blockers of LEDGF/p75-dependent integrase strand transfer – biochemical, TR-FRET, high throughput, primary screen; 370,000 compounds, 0.64% hits; AID 743269, 2014; TR-FRET IN-LEDGF/p75 DNA integration, Eu/Cy5; inhibition, % at 3.7 µM;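 active means inhibition above the screen-wide mean plus 3 SD, cut at about 13% in these data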;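 further: signal is the Cy5 over europium emission ratio at 671 and 618 nm; 0% = plate median of compound wells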
CASP6 VEID inh: human caspase-6 inhibitors, primary screen, biochemical, VEID-R110 fluorescence, single point, set 2; purified caspase-6, Z-VEID-R110 cleavage fluorescence; inhibition, % at 12.5 µM; 350,000 compounds, 0.53% hits;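 active means mean inhibition across replicates at least about 35%, with every replicate also reaching that limit, limit read from the data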;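 further: 0% = median of neutral control wells and 100% = no fluorescence left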
Target sequence (P55212 24-179 limits assumed): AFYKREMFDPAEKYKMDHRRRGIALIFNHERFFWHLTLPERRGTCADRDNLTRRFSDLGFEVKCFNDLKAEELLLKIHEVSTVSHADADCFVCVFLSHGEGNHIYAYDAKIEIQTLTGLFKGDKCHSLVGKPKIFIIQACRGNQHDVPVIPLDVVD
Target sequence (P55212 194-293 limits assumed): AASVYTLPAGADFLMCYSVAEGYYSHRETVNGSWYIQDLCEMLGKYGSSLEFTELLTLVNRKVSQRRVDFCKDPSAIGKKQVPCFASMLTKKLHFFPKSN
MBD2 inh: inhibitors of MBD2 binding to methylated DNA, primary screen, biochemical, TR-FRET, DNA-binding domain, human; Methyl-CpG-binding domain protein 2 (Homo sapiens), Q9UBB5; MBD2 binding to methylated oligonucleotide; inhibition, % at 4.4 µM; 370,000 compounds, 0.31% hits; AID 686964, 2013; in the data active means inhibition above about 13%
Target sequence (Q9UBB5 whole entry, looked up, the tested form may be a part): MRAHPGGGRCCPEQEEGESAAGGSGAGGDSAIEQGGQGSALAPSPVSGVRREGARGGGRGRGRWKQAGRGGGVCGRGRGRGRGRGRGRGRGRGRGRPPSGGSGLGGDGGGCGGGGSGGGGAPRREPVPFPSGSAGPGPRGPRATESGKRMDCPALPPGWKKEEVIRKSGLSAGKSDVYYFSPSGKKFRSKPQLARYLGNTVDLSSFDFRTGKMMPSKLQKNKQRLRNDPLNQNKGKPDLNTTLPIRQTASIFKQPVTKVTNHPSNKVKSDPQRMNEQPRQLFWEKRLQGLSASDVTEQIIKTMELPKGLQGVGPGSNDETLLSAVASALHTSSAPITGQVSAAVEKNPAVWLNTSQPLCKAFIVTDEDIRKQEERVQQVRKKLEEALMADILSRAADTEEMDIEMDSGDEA
An asterisk follows results filed as active; . = not tested or not shown; + = active, no number.

SMILES | NSD2 HMT inh | TDP2 inh | UHRF1 binding | LEDGF integ inh | CASP6 VEID inh | MBD2 inh
COc1ccc(-n2nc3c(c2NC(=O)c2c(-c4ccccc4Cl)noc2C)CS(=O)(=O)C3)cc1 | -1 | -3 | 0 | -3 | 42* | -5
Cc1cc(C)nc(SCC(=O)c2ccc(O)c(O)c2)n1 | . | 2 | 3 | 11 | 30 | 1
CCOC(=O)N1CCN(S(=O)(=O)c2ccc(C(=O)Nc3nnc(C)o3)cc2)CC1 | -5 | -5 | 3 | -2 | 0 | -1
C[C@@H]1CN([C@H](C)CO)C(=O)c2cc(C#CC3CCCCC3)cnc2O[C@@H]1CN(C)Cc1cccnc1 | . | . | . | . | 3 | .
COc1ccc2sc3cccc(NCCN(C)C)c3c(=O)c2c1 | 41 | 1 | -11 | -5 | 11 | 10
c1ccc(-c2noc(C3CCC3)n2)nc1 | -4 | 10 | 25* | 1 | -1 | 11
COc1ccccc1Cc1c(-c2ccccc2)nc2c3ccccc3ccn12 | . | 2 | 5 | 0 | -1 | 5
CCOC(=O)N1CCN(C(=O)CCNS(=O)(=O)c2ccccc2)CC1 | -1 | -5 | 22* | 0 | -1 | 1
C[C@H]1CN([C@@H](C)CO)C(=O)c2c(c3ccccc3n2C)-c2ccccc2CO[C@@H]1CN(C)Cc1ccc(Cl)c(Cl)c1 | . | . | . | . | 1 | .
CN1c2ccc(C3=CCCCC3)cc2[C@@H]2[C@@H](CCN2S(=O)(=O)c2ccccc2)[C@H]1CO | . | . | . | . | -1 | .
O=C(Nc1ccc(Oc2cccc(C(F)(F)F)c2)nc1)c1ccccc1 | -2 | 3 | 0 | -3 | -2 | 1
Cc1cccc(OCC(=O)NNC(=O)c2ccc3nc[nH]c3c2)c1 | 2 | 10 | -2 | 1 | 41* | 1
O=C(Nc1ccc(-c2ccccc2)cc1)[C@@H]1[C@@H](CO)[C@@H]2Cn3c(cccc3=O)[C@@H]2N1CC1CCCC1 | . | . | . | . | -3 | .
CCc1nc(SCC(=O)Nc2cc(C)on2)c2c(C)c(C)sc2n1 | -1 | -2 | -1 | 0 | . | 1
COc1ccc(NC(=O)/C(C#N)=C/c2ccc(-c3ccccc3C(=O)O)o2)cc1 | 3 | -23 | -5 | 2 | 2 | -1
O=C(CNc1cccc(S(=O)(=O)N2CCCC2)c1)Nc1cccc(Br)c1 | 1 | -10 | -1 | -6 | 44* | 0
Cc1cc(C)cc(C(=O)OCC(=O)NCc2ccco2)c1 | -1 | -6 | 2 | 3 | 51* | 2
C[C@H]1CN([C@@H](C)CO)C(=O)Cc2cc(NS(=O)(=O)c3ccccc3)ccc2O[C@@H]1CN(C)C(=O)Nc1cccc2ccccc12 | . | . | . | . | 15 | .
Cc1noc(C)c1S(=O)(=O)N(C)C[C@@H]1OCCCC[C@@H](C)Oc2ccc(NS(=O)(=O)c3cccs3)cc2C(=O)N([C@H](C)CO)C[C@@H]1C | . | . | . | . | 1 | .
CCCCC(NC(=O)Cc1c(C)c2cc3c(-c4ccccc4)coc3c(C)c2oc1=O)C(=O)O (stereo not drawn) | 5 | -8 | 0 | 7 | 60* | 1
CO[C@@H]1CN(C)C(=O)c2cc(NS(C)(=O)=O)ccc2OC[C@@H](C)N(C(=O)C2CCOCC2)C[C@H]1C | . | . | . | . | 1 | .
CC(=O)Nc1ccc(C(=O)NCCc2ccccc2)cc1 | -1 | 15 | 21* | 1 | -3 | 3
CCOc1ccccc1N(CC(=O)NC1CCCCC1)C(=O)c1nsc(Cl)c1Cl | 5 | 7 | 22* | 1 | -1 | 2
O=C(CN1CCN(S(=O)(=O)c2ccccc2)CC1)NC1CC1 | 1 | 0 | -1 | 2 | -1 | 0
O=S(=O)(Nc1cc(Sc2ncn[nH]2)c(O)c2ccccc12)c1ccccc1 | + | 71* | 11 | 34* | 100* | -4
SMILES | NSD2 HMT inh | TDP2 inh | UHRF1 binding | LEDGF integ inh | CASP6 VEID inh | MBD2 inh
O=C1CCc2ccccc2O1 | . | -7 | -1 | 0 | 1 | -3
C=CCC(NCc1ccccc1)c1ccc(Cl)cc1 (stereo not drawn) | -10 | 0 | 1 | 2 | 54* | 1
CC(=O)N(Cc1ccc(F)cc1)C1=C(NCCc2ccccc2)C(=O)c2ccccc2C1=O | . | 8 | 2 | 23* | . | 1
COCC(=O)N(C)C[C@@H]1Oc2ncc(C3=CCCCC3)cc2C(=O)N([C@H](C)CO)C[C@@H]1C | . | . | . | . | 2 | .
CCCCCCCCN1C(=O)[C@@H](CC(=O)NCCCN2CCCC2=O)C[C@@]2(C(=O)OC)C1=C[C@H](C(C)(C)C)O[C@@H]2C | . | -4 | 35* | 4 | 2 | -1
C[C@@H]1CN([C@H](C)CO)C(=O)c2cc(NC(=O)c3ccccc3)ccc2O[C@@H](C)CCCCO[C@@H]1CN(C)C(=O)CCCN(C)C | . | . | . | . | 0 | .
C=C(C)CN=CC1(C)CCC(C)=CO1 (stereo not drawn) | -2 | 0 | 37* | -3 | 3 | 0
Cc1ccc(Cc2c(-c3ccccc3)nc3ccc(Br)cn23)cc1 | . | -1 | 22* | 1 | 1 | 7
O=C(c1ccc(C(F)(F)F)cc1)N1CCC(=O)N(C(COCc2ccccc2)Cc2ccccc2)CC1 (stereo not drawn) | . | -14 | 40* | -2 | 2 | -4
COc1ccc(CC(=O)OCC(=O)c2ccc[nH]2)cc1 | 1 | 7 | 0 | 3 | 1 | 1
COC(=O)c1ccc(CN(c2ccccc2Cl)S(C)(=O)=O)cc1 | 1 | -10 | 30* | -4 | 1 | -5
CN1CCN(CCOc2ccc(Cc3ccccc3)cc2)CC1 | 6 | 3 | 3 | 2 | -2 | -7
CN1C(=S)N(c2cccnc2)C(=O)/C1=C\c1ccc(N(C)C)cc1 | . | -7 | 43* | -8 | 0 | -11
C[C@H](CO)N1C[C@H](C)[C@@H](CN(C)C)Oc2ccc(NS(=O)(=O)c3ccc(F)cc3)cc2CC1=O | . | . | . | . | -4 | .
O=C1NC(=S)SC1=C1CCCC1 | 8 | 2 | 21* | 8 | . | 4
C[C@H](CO)N1C[C@H](C)[C@@H](CN(C)C(=O)CCCN(C)C)OCc2cnnn2CCCC1=O | . | . | . | . | -24 | .
O=C(Nc1cccc(C(=O)N2CCOCC2)c1)c1ccc([N+](=O)[O-])cc1 | -5 | -5 | -1 | -2 | 42* | -2
CC(=O)/C=C1/SC(CC(=O)O)C(=O)N1c1ccccc1 (stereo not drawn) | 115* | 3 | -2 | 1 | . | -1
COc1ccc(C(=O)NCC(c2ccco2)N2CCCC2)cc1S(=O)(=O)N1CCCCC1C (stereo not drawn) | 4 | -3 | -3 | -2 | 53* | -2
